High-throughput results: PubChem, several laboratories
STEP inh – inhibitors of human striatal-enriched phosphatase STEP; P54829; recombinant STEP, OMFP fluorogenic substrate, fluorescence; inhibition, % at 20 µM; actives 0.25% (n = 360,000); AID 588621;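 active means inhibition at 20 µM, scaled per plate between control wells, above about 37%, limit read from the data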;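 further: 0% = DMSO with enzyme and substrate and 100% = substrate only without enzyme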
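Measure: Control-normalized % inhibition with plate pattern correction | Test system: STEP phosphatase, cell-free reaction | Medium: pH 6.0 Bis-Tris with DTT and Tween 20 | Technique: Fluorescence, 480/540 nm | Times: Reaction 20 min, ambient temperature | Doses: Single compound dose of 20 µM, 1% DMSO final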
DNMT1 block – DNMT1 (human) enzyme inhibition. inhibition (reported as % activation of signal), % at 10 µM. P26358. DNMT1 molecular beacon, Hinp1I cleavage, fluorescence. actives 0.83% (n = 360,000). AID 588458; in the data active means inhibition above about 50%
LMPTP block – LMPTP (human) inhibition; actives 0.22% (n = 360,000); P24666; inhibition, % at 20 µM; AID 651560; recombinant LMPTP-A, OMFP fluorogenic substrate, fluorescence intensity;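 active means compounds that cut the enzyme signal by at least half of the control window in the single-dose screen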;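 further: plate controls were DMSO wells with enzyme plus substrate for no effect and substrate without enzyme for full effect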
Target sequence (P24666 whole entry, looked up): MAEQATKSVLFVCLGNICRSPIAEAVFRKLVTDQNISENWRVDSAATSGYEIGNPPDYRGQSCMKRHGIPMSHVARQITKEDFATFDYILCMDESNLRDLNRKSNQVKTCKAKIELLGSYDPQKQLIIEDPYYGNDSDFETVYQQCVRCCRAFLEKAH
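Test system: LMPTP-A phosphatase enzyme; input: 0.625 nM LMPTP-A final; reagent: OMFP substrate, 400 µM final; compound dosing: 20 µM single dose, 3% DMSO; incubation: 50 min dark incubation at room temperature; measured by: endpoint fluorescence intensity from OMFP dephosphorylation; measure: % inhibition relative to no-enzyme and uninhibited control wells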
Scp1 inh – blocks human Scp-1 phosphatase activity; Recombinant Scp1, phosphopeptide, malachite green phosphate absorbance; actives 0.88% (n = 340,000); Q9GZU7; inhibition, % at 20 µM;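 active means inhibition above about 50% at 20 µM, limit read from the data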;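 further: plate controls were DMSO wells with enzyme for no effect and wells lacking enzyme for full effect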
Target sequence (Q9GZU7 76-261 limits assumed): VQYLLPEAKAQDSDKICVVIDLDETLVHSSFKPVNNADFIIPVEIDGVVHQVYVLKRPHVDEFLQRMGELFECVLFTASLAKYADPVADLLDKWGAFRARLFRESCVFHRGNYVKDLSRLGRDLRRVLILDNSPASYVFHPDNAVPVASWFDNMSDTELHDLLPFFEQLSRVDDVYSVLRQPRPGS
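System: SCP-1 catalytic domain; Reagent: Phospho 17-mer peptide substrate; Doses: one concentration, 20 µM, with 1.0% DMSO; Incubation: 45 min room-temperature reaction, 5 min colour, 30 min stabiliser; Signal: Phosphate-binding colour reagent, absorbance read at 630 nm.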
CASP6 VEID inh – caspase-6 (human) enzyme inhibition; P55212; purified caspase-6, Z-VEID-R110 cleavage fluorescence; inhibition, % at 12.5 µM; actives 0.53% (n = 350,000);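 active means mean inhibition across replicates at least about 35%, with every replicate also reaching that limit, limit read from the data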;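 further: 0% = median of neutral control wells and 100% = no fluorescence left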
SUMO1 PPI mod – alters human SUMO1 binding to SIM partners; P63165; SUMO1 binding to a labelled peptide, TR-FRET, 1 h; inhibition, % at 20 µM; actives 0.33% (n = 360,000); in the data active means inhibition above about 37%
Target sequence (P63165 whole entry, looked up): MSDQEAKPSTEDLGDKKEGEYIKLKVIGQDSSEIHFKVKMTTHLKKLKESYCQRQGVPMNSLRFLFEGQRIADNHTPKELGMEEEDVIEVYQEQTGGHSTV
Scp-1 conf – Scp-1 (human) inhibition, single-dose confirmed. shares compounds with Scp1 inh. recombinant SCP-1 catalytic domain, phosphate release, malachite green absorbance. inhibition, % at 20 µM. actives 61% (n = 2,500). AID 540281;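 further: plate controls were DMSO with enzyme for no effect and buffer wells lacking enzyme for full effect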
MG interference – colorimetric interference in Scp-1 counter-screen; shares compounds with Scp1 inh; Colorimetric interference counterscreen, malachite green absorbance 630 nm; apparent inhibition (interference), % at 20 µM; AID 540313; 2,500 tested, under 10 active;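 further: compounds added after enzyme reaction finished so only phosphate colour detection is probed; plate controls were DMSO wells with completed Scp-1 reaction for no effect and substrate wells lacking enzyme for full effect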
Scp1 DSF – validation of human Scp-1 inhibitors by thermal shift binding; Recombinant SCP1, Sypro Orange thermal shift Tm; actives 25% (n = 1,500); AID 540329; thermal shift relative to vanadate control, % at 40 µM; shares compounds with Scp1 inh;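 active means substances whose mean melting-temperature shift, as a percentage of the reference inhibitor's shift, reaches about 5.3%, limit read from the data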;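 further: 0% = Tm of DMSO wells and 100% = Tm with sodium orthovanadate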
Starred values were filed as active, the others as inactive. A selection: hits, their analogues and other compounds. The true share with any hit is near 1.7%.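 How the source made its calls, unless noted: active means inhibition of at least 30% at 20 µM; inactive means the rest.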

How did COc1ccc(-c2c(-c3ccccc3OC)sc3ccccc23)cc1C=O do in these assays?
STEP inh: -2.4; DNMT1 block: -2.4; LMPTP block: 1.4; Scp1 inh: 50.1*; CASP6 VEID inh: 4.3; SUMO1 PPI mod: 5.6; Scp-1 conf: 18.9; MG interference: -7.9

What do the screens show for `C=CCn1c(=NC(=O)c2sc3ccccc3c2Cl)sc2cc(S(N)(=O)=O)ccc21`?
STEP inh: 2.5; DNMT1 block: 33.1; LMPTP block: 38.5; Scp1 inh: 88.2*; SUMO1 PPI mod: -2.4; Scp-1 conf: 78.2*; MG interference: -9.0; Scp1 DSF: -16.2

Results for COc1ccc(-c2[nH]ncc2CN(C)C(C)c2ccon2)cc1F (stereo not given) ?
STEP inh: 0.0; DNMT1 block: 1.3; LMPTP block: -0.8; Scp1 inh: -4.2; CASP6 VEID inh: 11.7; SUMO1 PPI mod: -0.8

What do the screens show for `O=C(CSc1nc2ccccc2c(=O)n1-c1ccccc1)NC(=O)CN1CCCC1=O`?
STEP inh: 19.9; DNMT1 block: 31.2; LMPTP block: 4.2; Scp1 inh: 58.0*; CASP6 VEID inh: 28.3; SUMO1 PPI mod: 6.7; Scp-1 conf: 38.8*; MG interference: -10.1; Scp1 DSF: -13.8

How did Cc1ccnc(SCC(=O)N2CCC(C(N)=O)CC2)n1 do in these assays?
STEP inh: -5.0; DNMT1 block: 3.9; LMPTP block: -1.6; Scp1 inh: -26.9; SUMO1 PPI mod: 2.4

Results for Cc1ccc2c(c1)NC(=O)C(CC(=O)Nc1ccc(CN3CCC(C)CC3)cc1)O2 (stereo not given) ?
STEP inh: -4.0; DNMT1 block: -2.1; LMPTP block: 0.5; Scp1 inh: 52.4*; SUMO1 PPI mod: -1.8; Scp-1 conf: -13.2; MG interference: -7.3

What do the screens show for `CC(=O)Nc1ccc(S(=O)(=O)N2CCN(c3cc(C)nc4ccccc34)CC2)cc1`?
STEP inh: 1.4; DNMT1 block: 2.5; LMPTP block: 38.6; Scp1 inh: 2.6; SUMO1 PPI mod: -5.7

Results for Cc1cc(-n2nnc3ccccc32)nc2ccccc12 ?
STEP inh: 1.3; DNMT1 block: 3.3; LMPTP block: 0.9; Scp1 inh: -8.4; CASP6 VEID inh: 54.6*; SUMO1 PPI mod: -4.0

What do the screens show for `Cc1ccc(S(=O)(=O)N2CCC(=O)N(C(CO)Cc3ccccc3)CC2)cc1` (stereo not given)?
STEP inh: -3.3; DNMT1 block: 9.0; LMPTP block: 2.6; Scp1 inh: 9.2; CASP6 VEID inh: 3.8; SUMO1 PPI mod: 0.8

What do the screens show for `CC[n+]1c(C)cc2c(sc3ccccc32)c1C`?
STEP inh: -2.6; DNMT1 block: 0.5; LMPTP block: 1.1; Scp1 inh: 63.0*; CASP6 VEID inh: -4.1; SUMO1 PPI mod: -5.3; Scp-1 conf: -18.8; MG interference: -15.0

What do the screens show for `c1ccc(CN2CCC(CNc3ncnc4ccccc34)C2)cc1` (stereo not given)?
STEP inh: -0.6; DNMT1 block: 0.5; LMPTP block: 36.6; Scp1 inh: -7.7; CASP6 VEID inh: -2.3; SUMO1 PPI mod: -2.4

Results for CC(=O)Nc1ccc2c(O)cc(S(=O)(=O)O)cc2c1 ?
STEP inh: 23.3; DNMT1 block: 27.7; LMPTP block: 30.9; Scp1 inh: 58.7*; CASP6 VEID inh: 34.8; SUMO1 PPI mod: 7.3; Scp-1 conf: 46.3*; MG interference: -14.2; Scp1 DSF: -0.1

Results for Cc1nnc(NS(=O)(=O)c2ccc(N=Nc3ccc(N)nc3N)cc2)s1 ?
STEP inh: 5.0; DNMT1 block: 3.6; LMPTP block: 18.1; Scp1 inh: 67.4*; CASP6 VEID inh: 68.5*; SUMO1 PPI mod: -10.2; Scp-1 conf: 34.5*; MG interference: -6.2; Scp1 DSF: 9.1*

What do the screens show for `CCOc1ccc(C(=O)Nc2ccc(-c3cc4ccccc4oc3=O)c(C)c2)cc1[N+](=O)[O-]`?
STEP inh: 3.8; DNMT1 block: 19.5; LMPTP block: 12.8; Scp1 inh: 60.1*; CASP6 VEID inh: -1.8; SUMO1 PPI mod: 1.6; Scp-1 conf: 41.2*; MG interference: -29.4; Scp1 DSF: 2.7

How did C[C@H](CO)N1C[C@H](C)[C@@H](CN(C)S(=O)(=O)c2ccccc2)Oc2ccc(NC(=O)Cc3ccccc3)cc2C1=O do in these assays?
STEP inh: -1.6; DNMT1 block: -0.3; LMPTP block: -1.2; Scp1 inh: -8.2; CASP6 VEID inh: 0.3; SUMO1 PPI mod: -0.8

Results for COc1ccc(CC(=O)NCc2cn3ccsc3n2)cc1 ?
STEP inh: 1.9; DNMT1 block: -2.5; LMPTP block: -1.4; Scp1 inh: -3.1; SUMO1 PPI mod: -1.7

Results for O=C(O)CCN1C(=O)c2ccc(NC(=O)c3ccco3)cc2C1=O ?
STEP inh: -2.0; DNMT1 block: -4.3; LMPTP block: 0.3; Scp1 inh: 2.0; CASP6 VEID inh: 1.4; SUMO1 PPI mod: -14.1

How did COc1cc2nc(NC(=O)c3ccco3)sc(=O)c2cc1OC do in these assays?
STEP inh: 39.2; DNMT1 block: 10.5; LMPTP block: 12.4; Scp1 inh: 50.6*; CASP6 VEID inh: 2.4; SUMO1 PPI mod: 4.7; Scp-1 conf: 42.7*; MG interference: -12.0; Scp1 DSF: -16.2

Results for CCOC(=O)C1=C(C)N=c2s/c(=C/c3ccc(OCC(=O)O)cc3)c(=O)n2C1c1cc(OC)c(OC)c(OC)c1 (stereo not given) ?
STEP inh: 0.9; DNMT1 block: 11.9; LMPTP block: -1.9; Scp1 inh: 4.5; CASP6 VEID inh: 2.6; SUMO1 PPI mod: -4.9

How did CCOC(=O)C1CCCN(c2c(NCCN3CCCCC3CC)c(=O)c2=O)C1 (stereo not given) do in these assays?
STEP inh: -2.0; DNMT1 block: 0.3; LMPTP block: 0.3; Scp1 inh: 56.8*; CASP6 VEID inh: -13.0; SUMO1 PPI mod: 6.0; Scp-1 conf: -2.4; MG interference: -7.3

How did CCCN1CNC(=S)N(c2ccccc2C)C1 do in these assays?
STEP inh: -0.9; DNMT1 block: 0.2; LMPTP block: -0.2; Scp1 inh: -4.1; CASP6 VEID inh: 56.3*; SUMO1 PPI mod: -0.1
